# According to ChEMBL document CHEMBL1681781, “Structure based design and syntheses of amino-1H-pyrazole amide derivatives as selective Raf kinase inhibitors in melanoma cells” (Bioorg Med Chem, 2011):
# Legend:
# [1] = molecular target: T1, Ribosomal protein S6 kinase beta-1 (Homo sapiens, UniProt P23443); assay: inhibition of p70S6K at 10 uM
# [2] = Antiproliferative activity against human A375P cells assessed as growth inhibition after 24 hrs by MTT assay; type: functional
# Outline: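 A375P cells kept in DMEM with 10% FBS and 1% penicillin/streptomycin at 37 °C under 5% CO2. Cells lifted with 0.05% trypsin–0.02% EDTA, seeded at 5 × 10^3 cells/well and left 24 h before dosing. Test compounds given as a 3-fold serial dilution over 12 points. Viability read by MTT reduction, absorbance at 590 nm.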
# HS27 = assay: Antiproliferative activity against human HS27 cells assessed as growth inhibition after 24 hrs by MTT assay; type: functional; details: HS27, 24 h
# [3] = system: RAC-alpha serine/threonine-protein kinase (Homo sapiens), P31749 [S473D]; assay: Inhibition of AKT1 PH S473D mutant at 10 uM
# [4] = molecular target: Aurora kinase A (Homo sapiens) (UniProt O14965); assay: Inhibition of Aurora A kinase at 10 uM
# [5] = system: Serine/threonine-protein kinase B-raf (Homo sapiens), P15056 [V600E]; assay: Inhibition of b-Raf V599E mutant at 10 uM
# [6] = molecular target: Cyclin-dependent kinase 1/cyclin B (Homo sapiens) (UniProt P06493+P14635+Q8WWL7+O95067); assay: Inhibition of CDK1/cyclin B at 10 uM; type: protein-complex assay
# [7] = molecular target: Cyclin-dependent kinase 2/cyclin E (Homo sapiens) (UniProt P24864+P24941+O96020); assay: Inhibition of CDK2/cyclin E at 10 uM; type: protein-complex assay
# [8] = molecular target: T2, Mitogen-activated protein kinase 1 (Homo sapiens, UniProt P28482); assay: Inhibition of ERK2 at 10 uM
# T2 sequence (P28482 whole entry): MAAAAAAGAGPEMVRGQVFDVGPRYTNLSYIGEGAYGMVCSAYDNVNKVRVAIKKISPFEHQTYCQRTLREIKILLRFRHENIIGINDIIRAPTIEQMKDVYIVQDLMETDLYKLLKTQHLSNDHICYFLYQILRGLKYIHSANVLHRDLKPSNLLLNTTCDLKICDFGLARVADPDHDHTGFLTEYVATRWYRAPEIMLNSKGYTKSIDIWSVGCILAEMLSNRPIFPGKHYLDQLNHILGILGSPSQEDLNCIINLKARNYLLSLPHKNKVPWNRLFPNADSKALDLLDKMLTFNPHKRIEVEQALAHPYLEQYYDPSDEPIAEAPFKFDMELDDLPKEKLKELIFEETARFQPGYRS
# [9] = molecular target: Focal adhesion kinase 1 (Homo sapiens) (UniProt Q05397); assay: Inhibition of FAK at 10 uM
# [10] = molecular target: T3, Glycogen synthase kinase-3 beta (Homo sapiens, UniProt P49841); assay: inhibition of GSK3-beta at 10 uM
# [11] = molecular target: Insulin-like growth factor 1 receptor (Homo sapiens) (UniProt P08069); assay: inhibition of IGF-1R at 10 uM
# [12] = molecular target: Tyrosine-protein kinase JAK3 (Homo sapiens) (UniProt P52333); assay: inhibition of JAK3 at 10 uM
# [13] = molecular target: T4, Vascular endothelial growth factor receptor 2 (Homo sapiens, UniProt P35968); assay: inhibition of KDR at 10 uM
# [14] = molecular target: T5, Dual specificity mitogen-activated protein kinase kinase 1 (Homo sapiens, UniProt Q02750); assay: inhibition of MEK1 at 10 uM
# T5 sequence (Q02750 whole entry): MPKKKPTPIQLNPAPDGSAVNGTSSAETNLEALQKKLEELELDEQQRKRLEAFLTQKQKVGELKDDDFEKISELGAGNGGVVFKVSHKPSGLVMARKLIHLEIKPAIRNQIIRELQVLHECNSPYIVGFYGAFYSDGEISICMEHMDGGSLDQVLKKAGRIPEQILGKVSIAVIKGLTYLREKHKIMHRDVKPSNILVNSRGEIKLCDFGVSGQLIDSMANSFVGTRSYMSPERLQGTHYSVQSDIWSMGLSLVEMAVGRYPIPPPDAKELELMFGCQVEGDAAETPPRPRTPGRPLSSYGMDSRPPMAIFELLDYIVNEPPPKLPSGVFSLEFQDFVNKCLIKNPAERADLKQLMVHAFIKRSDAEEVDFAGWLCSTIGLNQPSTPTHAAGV
# [15] = molecular target: Serine/threonine-protein kinase mTOR (Homo sapiens, UniProt P42345); assay: inhibition of mTOR at 10 uM
# [16] = inhibition of PKA at 10 uM
# [17] = molecular target: T6, Serine/threonine-protein kinase PLK1 (Homo sapiens, UniProt P53350); assay: inhibition of PLK1 at 10 uM
# [18] = molecular target: RAF proto-oncogene serine/threonine-protein kinase (Homo sapiens, UniProt P04049); assay: inhibition of RAF1 assessed as [33P]gamma-ATP incorporation into substrate at 10 uM after 40 mins by scintillation counting
# [19] = molecular target: T7, Macrophage-stimulating protein receptor (Homo sapiens, UniProt Q04912); assay: inhibition of RON at 10 uM
# [20] = molecular target: T8, Proto-oncogene tyrosine-protein kinase ROS (Homo sapiens, UniProt P08922); assay: inhibition of ROS at 10 uM
# T8 sequence (P08922 whole entry): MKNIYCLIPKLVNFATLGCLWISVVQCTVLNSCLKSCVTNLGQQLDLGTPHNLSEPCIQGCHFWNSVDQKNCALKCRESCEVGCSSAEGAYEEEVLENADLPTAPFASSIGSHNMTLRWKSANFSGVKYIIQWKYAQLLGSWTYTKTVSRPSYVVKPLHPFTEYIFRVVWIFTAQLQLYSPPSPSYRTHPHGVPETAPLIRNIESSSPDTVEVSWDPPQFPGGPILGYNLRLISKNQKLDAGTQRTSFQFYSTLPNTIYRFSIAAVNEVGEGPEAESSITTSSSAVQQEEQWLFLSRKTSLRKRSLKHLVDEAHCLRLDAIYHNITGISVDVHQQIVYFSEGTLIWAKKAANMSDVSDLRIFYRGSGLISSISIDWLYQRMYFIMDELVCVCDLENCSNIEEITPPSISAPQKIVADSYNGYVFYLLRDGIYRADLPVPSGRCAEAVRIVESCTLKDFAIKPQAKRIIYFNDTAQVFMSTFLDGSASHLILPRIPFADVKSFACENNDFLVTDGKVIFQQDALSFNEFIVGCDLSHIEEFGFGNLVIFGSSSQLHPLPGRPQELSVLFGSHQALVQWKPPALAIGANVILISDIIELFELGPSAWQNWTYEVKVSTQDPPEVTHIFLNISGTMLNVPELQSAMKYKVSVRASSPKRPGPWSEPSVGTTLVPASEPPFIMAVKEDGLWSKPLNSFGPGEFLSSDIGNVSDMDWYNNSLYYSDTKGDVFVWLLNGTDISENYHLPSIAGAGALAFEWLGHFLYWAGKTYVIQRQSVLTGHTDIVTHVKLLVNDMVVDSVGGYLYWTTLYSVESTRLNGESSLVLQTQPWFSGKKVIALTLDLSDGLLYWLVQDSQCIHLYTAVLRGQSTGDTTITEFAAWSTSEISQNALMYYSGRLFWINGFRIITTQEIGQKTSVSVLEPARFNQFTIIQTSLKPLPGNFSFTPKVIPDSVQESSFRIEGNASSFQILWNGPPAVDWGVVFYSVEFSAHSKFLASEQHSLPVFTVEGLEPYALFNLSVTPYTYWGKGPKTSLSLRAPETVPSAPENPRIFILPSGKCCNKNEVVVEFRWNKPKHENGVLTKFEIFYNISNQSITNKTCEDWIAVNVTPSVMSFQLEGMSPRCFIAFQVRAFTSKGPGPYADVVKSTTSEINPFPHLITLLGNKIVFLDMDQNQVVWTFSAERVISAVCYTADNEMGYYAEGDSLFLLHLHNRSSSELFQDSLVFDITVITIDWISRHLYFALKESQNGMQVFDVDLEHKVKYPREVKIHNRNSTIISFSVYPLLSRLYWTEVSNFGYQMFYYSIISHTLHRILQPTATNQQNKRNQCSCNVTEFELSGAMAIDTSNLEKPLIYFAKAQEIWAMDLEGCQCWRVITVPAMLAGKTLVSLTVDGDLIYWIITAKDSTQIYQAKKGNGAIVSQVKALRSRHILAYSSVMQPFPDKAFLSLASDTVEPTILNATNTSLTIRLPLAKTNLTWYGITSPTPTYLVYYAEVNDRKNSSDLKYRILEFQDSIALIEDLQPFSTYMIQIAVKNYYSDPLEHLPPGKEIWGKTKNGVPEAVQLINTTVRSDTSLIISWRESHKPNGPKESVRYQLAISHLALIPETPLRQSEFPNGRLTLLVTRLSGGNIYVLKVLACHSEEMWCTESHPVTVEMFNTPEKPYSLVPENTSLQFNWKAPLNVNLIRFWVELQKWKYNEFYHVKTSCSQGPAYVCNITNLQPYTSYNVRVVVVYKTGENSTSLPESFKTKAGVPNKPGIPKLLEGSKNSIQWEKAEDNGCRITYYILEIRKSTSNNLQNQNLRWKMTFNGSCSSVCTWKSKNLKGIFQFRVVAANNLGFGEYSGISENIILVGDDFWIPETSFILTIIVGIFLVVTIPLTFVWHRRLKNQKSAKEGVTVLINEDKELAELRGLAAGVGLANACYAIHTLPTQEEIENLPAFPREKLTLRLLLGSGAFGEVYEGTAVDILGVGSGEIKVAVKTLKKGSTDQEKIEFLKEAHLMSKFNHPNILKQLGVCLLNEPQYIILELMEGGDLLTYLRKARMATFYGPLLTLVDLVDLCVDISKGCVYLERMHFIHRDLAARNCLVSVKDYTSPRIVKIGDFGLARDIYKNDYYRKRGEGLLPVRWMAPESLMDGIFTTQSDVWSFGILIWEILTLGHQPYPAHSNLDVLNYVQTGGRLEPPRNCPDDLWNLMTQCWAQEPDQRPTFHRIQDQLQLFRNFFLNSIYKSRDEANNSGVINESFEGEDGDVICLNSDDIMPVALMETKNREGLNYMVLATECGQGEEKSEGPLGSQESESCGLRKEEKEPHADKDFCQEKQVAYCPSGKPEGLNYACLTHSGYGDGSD
# [21] = molecular target: T9, Tyrosine-protein kinase SYK (Homo sapiens, UniProt P43405); assay: inhibition of SYK at 10 uM
# [22] = molecular target: T10, BDNF/NT-3 growth factors receptor (Homo sapiens, UniProt Q16620); assay: inhibition of TRKB at 10 uM
# Aurora kinase A = Aurora kinase A (Homo sapiens, UniProt O14965); assay: Inhibition of Aurora A kinase
# [23] = molecular target: T11, Hepatocyte growth factor receptor (Homo sapiens, UniProt P08581); assay: Inhibition of c-MET
# T11 sequence (P08581 whole entry): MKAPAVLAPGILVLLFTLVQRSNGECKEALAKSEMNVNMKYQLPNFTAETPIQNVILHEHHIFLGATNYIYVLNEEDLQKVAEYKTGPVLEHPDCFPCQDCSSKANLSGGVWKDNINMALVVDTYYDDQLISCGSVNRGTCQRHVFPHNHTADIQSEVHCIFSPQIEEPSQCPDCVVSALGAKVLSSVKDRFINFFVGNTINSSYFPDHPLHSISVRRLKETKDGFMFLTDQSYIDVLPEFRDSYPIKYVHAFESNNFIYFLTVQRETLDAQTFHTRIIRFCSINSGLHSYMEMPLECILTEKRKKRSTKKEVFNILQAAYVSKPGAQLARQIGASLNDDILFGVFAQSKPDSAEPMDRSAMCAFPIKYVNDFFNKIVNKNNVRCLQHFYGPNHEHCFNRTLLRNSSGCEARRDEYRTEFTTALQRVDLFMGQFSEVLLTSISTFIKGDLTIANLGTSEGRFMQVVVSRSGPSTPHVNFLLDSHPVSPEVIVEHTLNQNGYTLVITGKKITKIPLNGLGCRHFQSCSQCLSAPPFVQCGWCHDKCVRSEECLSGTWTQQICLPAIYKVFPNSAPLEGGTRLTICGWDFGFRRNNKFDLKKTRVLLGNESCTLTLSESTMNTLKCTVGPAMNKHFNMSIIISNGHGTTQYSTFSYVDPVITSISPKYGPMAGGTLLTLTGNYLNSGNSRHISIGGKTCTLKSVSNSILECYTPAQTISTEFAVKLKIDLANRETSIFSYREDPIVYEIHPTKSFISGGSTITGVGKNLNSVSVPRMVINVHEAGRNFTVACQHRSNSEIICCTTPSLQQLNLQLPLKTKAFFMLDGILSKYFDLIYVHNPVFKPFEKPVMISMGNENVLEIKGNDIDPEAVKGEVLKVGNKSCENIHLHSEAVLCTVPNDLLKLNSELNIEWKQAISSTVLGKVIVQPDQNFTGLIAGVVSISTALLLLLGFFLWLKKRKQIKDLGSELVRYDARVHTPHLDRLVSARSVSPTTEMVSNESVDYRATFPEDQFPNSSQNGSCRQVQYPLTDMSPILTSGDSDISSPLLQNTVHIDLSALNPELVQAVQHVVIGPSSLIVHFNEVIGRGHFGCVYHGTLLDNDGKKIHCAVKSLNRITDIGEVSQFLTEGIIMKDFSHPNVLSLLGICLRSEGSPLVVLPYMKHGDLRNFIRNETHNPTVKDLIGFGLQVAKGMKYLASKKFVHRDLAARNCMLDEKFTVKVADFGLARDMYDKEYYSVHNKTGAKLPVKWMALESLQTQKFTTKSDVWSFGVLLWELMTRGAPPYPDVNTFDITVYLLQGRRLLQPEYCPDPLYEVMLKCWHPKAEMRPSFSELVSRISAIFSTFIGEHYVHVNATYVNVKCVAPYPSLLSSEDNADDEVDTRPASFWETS
# [24] = molecular target: T12, Proto-oncogene tyrosine-protein kinase Src (Homo sapiens, UniProt P12931); assay: Inhibition of c-Src
# [25] = molecular target: Cyclin-dependent kinase 1/cyclin B (Homo sapiens, UniProt P06493); assay: Inhibition of CDK1/cyclin B; type: protein-complex assay
# [26] = molecular target: Cyclin-dependent kinase 2/cyclin E (Homo sapiens, UniProt P24941); assay: Inhibition of CDK2/cyclin E; type: protein-complex assay
# [27] = molecular target: T2, Mitogen-activated protein kinase 1; assay: Inhibition of ERK2
# [28] = molecular target: Receptor-type tyrosine-protein kinase FLT3 (Homo sapiens, UniProt P36888); assay: inhibition of FLT3
# [29] = molecular target: T13, Fibroblast growth factor receptor 3 (Homo sapiens, UniProt P22607); assay: inhibition of FGFR3
# [30] = molecular target: T3, Glycogen synthase kinase-3 beta; assay: inhibition of GSK3-beta
# [31] = molecular target: T4, Vascular endothelial growth factor receptor 2; assay: inhibition of KDR
# [32] = molecular target: T5, Dual specificity mitogen-activated protein kinase kinase 1; assay: inhibition of MEK1
# [33] = molecular target: T1, Ribosomal protein S6 kinase beta-1; assay: inhibition of p70S6K
# [34] = inhibition of PKA
# [35] = molecular target: T6, Serine/threonine-protein kinase PLK1; assay: inhibition of PLK1
# [36] = molecular target: T7, Macrophage-stimulating protein receptor; assay: inhibition of RON
# [37] = molecular target: T8, Proto-oncogene tyrosine-protein kinase ROS; assay: inhibition of ROS
# [38] = molecular target: T9, Tyrosine-protein kinase SYK; assay: inhibition of SYK
# [39] = molecular target: T10, BDNF/NT-3 growth factors receptor; assay: inhibition of TRKB
# [40] = molecular target: T14, Mitogen-activated protein kinase 10 (Homo sapiens, UniProt P53779); assay: inhibition of JNK3
# T14 sequence (P53779 whole entry): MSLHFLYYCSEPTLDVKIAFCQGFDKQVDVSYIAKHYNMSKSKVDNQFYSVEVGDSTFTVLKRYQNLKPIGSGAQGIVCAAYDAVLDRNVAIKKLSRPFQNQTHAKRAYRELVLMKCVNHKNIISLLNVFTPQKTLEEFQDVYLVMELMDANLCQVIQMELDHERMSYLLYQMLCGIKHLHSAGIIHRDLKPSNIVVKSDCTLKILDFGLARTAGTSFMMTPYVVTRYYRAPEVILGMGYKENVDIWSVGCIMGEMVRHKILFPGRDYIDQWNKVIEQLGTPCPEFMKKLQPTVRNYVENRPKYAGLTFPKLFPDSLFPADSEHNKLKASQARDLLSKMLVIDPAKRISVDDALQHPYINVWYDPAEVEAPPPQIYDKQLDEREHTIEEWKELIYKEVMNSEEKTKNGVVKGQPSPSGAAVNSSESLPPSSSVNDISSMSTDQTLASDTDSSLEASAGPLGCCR
# [41] = molecular target: T15, Mitogen-activated protein kinase 8 (Homo sapiens, UniProt P45983); assay: inhibition of JNK1a1 at 10 uM
# [42] = molecular target: T15, Mitogen-activated protein kinase 8; assay: inhibition of JNK1a1; details: concentration not given here
# [43] = molecular target: ALK tyrosine kinase receptor (Homo sapiens) (UniProt Q9UM73); details: 10 uM
# [44] = molecular target: T11, Hepatocyte growth factor receptor; details: 10 uM
# [45] = molecular target: T12, Proto-oncogene tyrosine-protein kinase Src; details: 10 uM
# [46] = molecular target: T13, Fibroblast growth factor receptor 3; details: 10 uM
# [47] = molecular target: Receptor-type tyrosine-protein kinase FLT3 (Homo sapiens) (UniProt P36888); details: 10 uM
# [48] = molecular target: T14, Mitogen-activated protein kinase 10; details: 10 uM
smiles,measurement,setting,value
COc1ccc(Cn2ncc(NC(=O)c3cc(NC(=O)Nc4ccc(Cl)c(C(F)(F)F)c4)ccc3C)c2N)cc1,inhibition,[1],0%
same,GI50,[2],270 nM
same,GI50,HS27,> 30000 nM
same,inhibition,[3],3.7%
same,inhibition,[4],0%
same,inhibition,[5],97%
same,inhibition,[6],0%
same,inhibition,[7],0%
same,inhibition,[8],0%
same,inhibition,[9],1.5%
same,inhibition,[10],1.4%
same,inhibition,[11],0.7%
same,inhibition,[12],0%
same,inhibition,[13],0%
same,inhibition,[14],0%
same,inhibition,[15],1.2%
same,inhibition,[16],0%
same,inhibition,[17],6.3%
same,inhibition,[18],100%
same,inhibition,[19],0%
same,inhibition,[20],0%
same,inhibition,[21],0%
same,inhibition,[22],6.6%
same,IC50,Aurora kinase A,< 1 nM
same,IC50,[23],193 nM
same,IC50,[24],4.79 nM
same,IC50,[25],3.2 nM
same,IC50,[26],2.13 nM
same,IC50,[27],11400 nM
same,IC50,[28],< 1 nM
same,IC50,[29],21.5 nM
same,IC50,[30],2.73 nM
same,IC50,[31],9.42 nM
same,IC50,[32],18.2 nM
same,IC50,[33],< 1 nM
same,IC50,[34],< 1 nM
same,IC50,[35],167 nM
same,IC50,[36],277 nM
same,IC50,[37],< 1 nM
same,IC50,[38],< 1 nM
same,IC50,[39],< 1 nM
same,IC50,[40],> 20000 nM
same,IC50,[41],1590 nM
same,inhibition,[42],7.1%
same,inhibition,[43],7.7%
same,inhibition,[44],13%
same,inhibition,[45],16%
same,inhibition,[46],0.1%
same,inhibition,[47],13%
same,inhibition,[48],13%
